Converted amounts (≈) assume the structure as drawn.
Assays:
Pseudomonas aeruginosa [1] = assay: Potentiation of tobramycin-induced antibiotic activity against Pseudomonas aeruginosa PAO1 assessed as MIC fold reduction at 8 ug/ml after 18 hrs by microbroth dilution method; format: functional; conditions: dose 8 µg/ml
Escherichia coli [2] = assay: Potentiation of ceftazidime-induced antibiotic activity against Escherichia coli ATCC 25922 assessed as MIC fold reduction at 8 ug/ml after 18 hrs by microbroth dilution method; format: functional; conditions: dose 8 µg/ml
Summary of the method: (§1)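 Adjuvant held at a fixed 8 μg/mL while the antibiotic was 2-fold serially diluted in Mueller-Hinton broth (MHB), per CLSI microbroth dilution. Overnight cultures were adjusted in saline to 0.5 McFarland, then diluted 1:50 in MHB to about 5 × 10^5 CFU/mL final, and incubated 18 h at 37 °C. MIC was the lowest concentration with no visible turbidity, confirmed at 590 nm. Fold potentiation = MIC alone / MIC with adjuvant.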

Acinetobacter baumannii [3] = assay: Potentiation of ceftolozane-induced antibiotic activity against Acinetobacter baumannii ATCC 17978 assessed as MIC fold reduction at 8 ug/ml after 18 hrs by microbroth dilution method; format: functional; conditions: dose 8 µg/ml; summary of the method: as §1
Escherichia coli [4] = assay: Potentiation of ceftolozane-induced antibiotic activity against Escherichia coli ATCC 25922 assessed as MIC fold reduction at 8 ug/ml after 18 hrs by microbroth dilution method; format: functional; conditions: dose 8 µg/ml; summary of the method: as §1
Pseudomonas aeruginosa [5] = assay: Potentiation of aztreonam-induced antibiotic activity against Pseudomonas aeruginosa PAO1 assessed as MIC fold reduction at 8 ug/ml after 18 hrs by microbroth dilution method; format: functional; conditions: dose 8 µg/ml
Summary of the method: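 Initial screen in MHB using a fixed 8 μg mL−1 of adjuvant combined with each antibiotic under 2-fold dilution. Broth microdilution used about 5 × 10^5 CFU/mL at 37 °C for 18 h, with visible turbidity read and confirmed at 590 nm. Fold-potentiation = antibiotic MIC alone ÷ antibiotic MIC with adjuvant.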

Pseudomonas aeruginosa [6] = assay: Potentiation of erythromycin-induced antibiotic activity against Pseudomonas aeruginosa PAO1 assessed as MIC fold reduction at 8 ug/ml after 18 hrs by microbroth dilution method; format: functional; conditions: dose 8 µg/ml; summary of the method: as §1
Escherichia coli [7] = assay: Potentiation of cotrimoxazole-induced antibiotic activity against Escherichia coli ATCC 25922 assessed as MIC fold reduction at 8 ug/ml after 18 hrs by microbroth dilution method; format: functional; conditions: dose 8 µg/ml; summary of the method: as §1
Pseudomonas aeruginosa [8] = assay: Antibacterial activity against Pseudomonas aeruginosa PAO1 assessed as reduction in bacterial growth after 18 hrs by microbroth dilution method; format: functional
Summary of the method: (§2)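 CLSI broth microdilution. Overnight cultures were adjusted in saline to 0.5 McFarland, diluted 1:50 in Mueller-Hinton broth (MHB), and inoculated at about 5 × 10^5 CFU/mL. Agents were 2-fold serially diluted in MHB, mixed 1:1 with inoculum, and held at 37 °C for 18 h. MIC was the lowest concentration with no visible turbidity, confirmed at 590 nm.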

Pseudomonas aeruginosa [9] = assay: Antibacterial activity against MDR clinical isolate Pseudomonas aeruginosa PA259 assessed as reduction in bacterial growth after 18 hrs by microbroth dilution method; format: functional; summary of the method: as §2
Pseudomonas aeruginosa [10] = assay: Antibacterial activity against MDR clinical isolate Pseudomonas aeruginosa PA262 assessed as reduction in bacterial growth after 18 hrs by microbroth dilution method; format: functional; summary of the method: as §2
Pseudomonas aeruginosa [11] = assay: Antibacterial activity against MDR clinical isolate Pseudomonas aeruginosa PA108590 assessed as reduction in bacterial growth after 18 hrs by microbroth dilution method; format: functional; summary of the method: as §2
Pseudomonas aeruginosa [12] = assay: Antibacterial activity against MDR clinical isolate Pseudomonas aeruginosa PA260 assessed as reduction in bacterial growth after 18 hrs in presence of cefiderocol by microbroth dilution method; format: functional
Summary of the method: (§3)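 Checkerboard in MHB. Cefiderocol was 2-fold serially diluted along one axis and the adjuvant along the other. Inoculum was prepared from 0.5 McFarland saline suspensions diluted 1:50 in MHB, giving about 5 × 10^5 CFU/mL final. Plates ran 18 h at 37 °C, with turbidity confirmed at 590 nm. FIC = combination MIC ÷ MIC alone for each agent, and FIC index = sum of both. Interpretation: ≤0.5 synergy, >0.5–4 additive, >4 antagonism.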

Pseudomonas aeruginosa [13] = assay: Antibacterial activity against MDR clinical isolate Pseudomonas aeruginosa PA100036 assessed as reduction in bacterial growth after 18 hrs in presence of cefiderocol by microbroth dilution method; format: functional; summary of the method: as §3
Pseudomonas aeruginosa [14] = assay: Antibacterial activity against colistin-resistant clinical isolate Pseudomonas aeruginosa PA91433 assessed as reduction in bacterial growth after 18 hrs in presence of cefiderocol by microbroth dilution method; format: functional
Summary of the method: (§4)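 Checkerboard in MHB (iron-replete, not iron-depleted CAMHB). Cefiderocol was 2-fold serially diluted along one axis and the adjuvant along the other. Inoculum was 0.5 McFarland diluted 1:50, about 5 × 10^5 CFU/mL final. Incubation was 18 h at 37 °C, with turbidity read visually and confirmed at 590 nm. FIC was the MIC in combination over the MIC alone for each agent, and the FIC index was their sum. Cut-offs were ≤0.5 synergy, >0.5–4 additive, >4 antagonism.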

Pseudomonas aeruginosa [15] = assay: Antibacterial activity against colistin-resistant clinical isolate Pseudomonas aeruginosa PA101243 assessed as reduction in bacterial growth after 18 hrs in presence of cefiderocol by microbroth dilution method; format: functional; summary of the method: as §4
Pseudomonas aeruginosa [16] = assay: Antibacterial activity against MDR clinical isolate Pseudomonas aeruginosa PA108590 assessed as potentiation of cefiderocol antibacterial activity by measuring FIC index after 18 hrs by microbroth dilution method; format: functional; summary of the method: as §4
Acinetobacter baumannii [17] = assay: Antibacterial activity against Acinetobacter baumannii AB92247 assessed as reduction in bacterial growth after 18 hrs by microbroth dilution method; format: functional
Summary of the method: (§5)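 CLSI microbroth dilution in MHB. Overnight cultures were adjusted to 0.5 McFarland in saline, diluted 1:50, and inoculated at about 5 × 10^5 CFU/mL. Agents were 2-fold serially diluted and incubated 18 h at 37 °C. MIC is the lowest concentration without visible turbidity, confirmed by absorbance at 590 nm. Medium with and without cells served as controls.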

Acinetobacter baumannii [18] = assay: Antibacterial activity against Acinetobacter baumannii AB031 assessed as reduction in bacterial growth after 18 hrs in presence of cefiderocol by microbroth dilution method; format: functional
Summary of the method: (§6)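 Checkerboard in Mueller-Hinton broth: cefiderocol 2-fold diluted on one axis, adjuvant 2-fold on the other. Overnight cultures were adjusted to 0.5 McFarland in saline, diluted 1:50 in MHB, and inoculated at about 5 × 10^5 CFU/mL. Incubation was 18 h at 37 °C. Turbidity was read visually and confirmed at 590 nm. FIC index = FIC of antibiotic + FIC of adjuvant; ≤0.5 synergy, >4 antagonism.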

Enterobacter cloacae [19] = assay: Antibacterial activity against Enterobacter cloacae 117029 assessed as reduction in bacterial growth after 18 hrs by microbroth dilution method; format: functional; summary of the method: as §5
Escherichia coli [20] = assay: Antibacterial activity against Escherichia coli ATCC 25922 assessed as reduction in bacterial growth after 18 hrs in presence of cefiderocol by microbroth dilution method; format: functional; summary of the method: as §6
Klebsiella pneumoniae = assay: Antibacterial activity against Klebsiella pneumoniae KP113250 assessed as reduction in bacterial growth after 18 hrs in presence of cefiderocol by microbroth dilution method; format: functional; summary of the method: as §6
Enterobacter cloacae [21] = assay: Antibacterial activity against Enterobacter cloacae 118564 assessed as reduction in bacterial growth after 18 hrs in presence of cefiderocol by microbroth dilution method; format: functional; summary of the method: as §6
Enterobacter cloacae [22] = assay: Antibacterial activity against Enterobacter cloacae 117029 assessed as potentiation of cefiderocol antibacterial activity by measuring FIC after 18 hrs by microbroth dilution method; format: functional; summary of the method: as §6
Pseudomonas aeruginosa [23] = assay: Potentiation of moxifloxacin-induced antibiotic activity against Pseudomonas aeruginosa PAO1 assessed as reduction in microbial growth at 8 ug/ml after 18 hrs by microbroth dilution method relative to control; conditions: PAO1, 18 h, read-out: GI

With `NC[C@H]1O[C@H](O[C@H]2[C@H](OCCCCc3cn(-c4ccc(NC(=O)c5cc(Cl)ccc5O)cc4)nn3)[C@@H](O[C@H]3O[C@H](CO)[C@@H](O)[C@H](N)[C@H]3O)[C@H](N)C[C@@H]2N)[C@H](N)C[C@@H]1O` the “fold change (FC)” value (Pseudomonas aeruginosa [1]) was 4, the “fold change (FC)” value (Escherichia coli [2]) was 4 and the “fold change (FC)” value (Acinetobacter baumannii [3]) was 4. The “fold change (FC)” value (Escherichia coli [4]) was 4, the “fold change (FC)” value (Pseudomonas aeruginosa [5]) was 4 and the “fold change (FC)” value (Pseudomonas aeruginosa [6]) was 4. For the same molecule, the “fold change (FC)” value (Escherichia coli [7]) was 4, the MIC (Pseudomonas aeruginosa [8]) was 64 µg/mL (≈ 76.5 µM) and the MIC (Pseudomonas aeruginosa [9]) was over 128 µg/mL. For the same molecule, the MIC (Pseudomonas aeruginosa [10]) was over 128 µg/mL, the MIC (Pseudomonas aeruginosa [11]) was over 128 µg/mL and the MIC (Pseudomonas aeruginosa [12]) was 0.125 µg/mL. For the same molecule, the MIC (Pseudomonas aeruginosa [13]) was 0.25 µg/mL, the MIC (Pseudomonas aeruginosa [14]) was 1 µg/mL and the MIC (Pseudomonas aeruginosa [15]) was 2 µg/mL. For the same molecule, the FIC (Pseudomonas aeruginosa [16]) was 0.016, the MIC (Acinetobacter baumannii [17]) was over 128 µg/mL and the MIC (Acinetobacter baumannii [18]) was 0.25 µg/mL. For the same molecule, the MIC (Enterobacter cloacae [19]) was over 128 µg/mL, the MIC (Escherichia coli [20]) was 0.25 µg/mL and the MIC (Klebsiella pneumoniae) was 4 µg/mL. For the same molecule, the MIC (Enterobacter cloacae [21]) was 0.25 µg/mL, the FIC (Enterobacter cloacae [22]) was 0.5 and the inhibition of growth at 8 µg/mL (Pseudomonas aeruginosa [23]) was 100%.

Reference: ChEMBL document CHEMBL5136969, “A niclosamide-tobramycin hybrid adjuvant potentiates cefiderocol against P. aeruginosa” (2021)
